Reference: ChEMBL document CHEMBL4017460, “A Tobramycin Vector Enhances Synergy and Efficacy of Efflux Pump Inhibitors against Multidrug-Resistant Gram-Negative Bacteria” (J Med Chem, 2017)
The source made the active and inactive calls. The rule behind the calls is not given here.

Columns and labels:
Pseudomonas aeruginosa [1] = test: Antibacterial activity against XDR Pseudomonas aeruginosa isolate P262-101856 infected in Galleria mellonella assessed as protection against bacterial infection by measuring larval death at 75 mg/kg up to 24 hrs relative to control; format: functional
How it was run: (§1)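 G. mellonella larvae infected with 1.0 × 10^5/mL CFU of XDR P. aeruginosa 101856. A single-dose injection of agent, alone or with minocycline, given 2 h post-infection. Survival scored up to 24 h. 15 larvae per experiment from different batches, two experiments per dosage (n = 30). Significance 0 vs 24 h at P ≤ 0.05.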

Pseudomonas aeruginosa [2] = test: Inhibition of RND efflux pump in Pseudomonas aeruginosa isolate P262-104354 assessed as potentiation of minocycline-induced antibacterial activity by measuring fold reduction in minocycline MIC at 0.25 times antibacterial MIC after 18 to 24 hrs by microbroth dilution assay
How it was run: (§2)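 Checkerboard broth microdilution: antibiotic 2-fold diluted along one axis, adjuvant 2-fold diluted along the other. Overnight culture standardized to 0.5 McFarland in saline, diluted 1:50 in MHB, added to wells, 37 °C for 18 h. MIC is the lowest concentration with no growth. FIC = MIC in combination / MIC alone; FICI = sum of the two FICs; FICI ≤0.5 is synergy.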

[3] = tested on: Pseudomonas aeruginosa PAO1; test: Inhibition of RND efflux pump in Pseudomonas aeruginosa PAO1 assessed as potentiation of minocycline-induced antibacterial activity by measuring ratio of minocycline MIC after 25 serial passages to minocycline MIC at sub-MIC after 18 to 24 hrs by microbroth dilution assay
Pseudomonas aeruginosa [4] = test: Inhibition of RND efflux pump in colistin-resistant Pseudomonas aeruginosa isolate 91433 assessed as potentiation of minocycline-induced antibacterial activity at 8 ug/ml after 18 to 24 hrs by checker board assay; how it was run: as §2
[5] = Hemolytic activity against ovine erythrocytes at 1000 ug/ml after 30 mins relative to control; format: ADME, cell-based, Ovis aries, Erythrocyte; conditions: sheep, read-out: Activity
Pseudomonas aeruginosa [6] = test: (§3) Inhibition of RND efflux pump in XDR Pseudomonas aeruginosa isolate P262-101856 infected in Galleria mellonella assessed as potentiation of minocycline-induced antibacterial activity by measuring larval survival rate at 75 mg/kg co-treated with 75 mg/kg minocycline measured after 24 hrs relative to control; format: organism-based; how it was run: as §1
[7] = tested on: Pseudomonas aeruginosa PAO1; test: Inhibition of RND efflux pump in Pseudomonas aeruginosa PAO1 assessed as potentiation of minocycline-induced bactericidal activity at 0.5 times antibacterial MIC up to 24 hrs by serial dilution assay
Pseudomonas aeruginosa [8] = test: Inhibition of RND efflux pump in colistin-resistant Pseudomonas aeruginosa isolate 91433 assessed as potentiation of minocycline-induced antibacterial activity by measuring minocycline MIC at 8 ug/ml after 18 to 24 hrs by microbroth dilution assay (reference value: 32 ug/ml); how it was run: as §2
Pseudomonas aeruginosa [9] = test: Inhibition of RND efflux pump in Pseudomonas aeruginosa isolate P264-104354 assessed as potentiation of minocycline-induced antibacterial activity at 8 ug/ml after 18 to 24 hrs by checker board assay
How it was run: as §2, with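 “in MHB:” for “broth microdilution:”, “test agent” for “adjuvant”, “wells, incubated” for “wells,”, “FIC index” for “FICI”, “both FICs.” for “the two FICs; FICI ≤0.5 is synergy.”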

Galleria mellonella = test: Toxicity in Galleria mellonella assessed as death at 200 mg/kg up to 96 hrs; format: organism-based; conditions: in vivo
Pseudomonas aeruginosa [10] = test: Inhibition of RND efflux pump in colistin-resistant Pseudomonas aeruginosa isolate 91433 assessed as potentiation of minocycline-induced antibacterial activity by measuring fold reduction in minocycline MIC at 8 ug/ml after 18 to 24 hrs by microbroth dilution assay; how it was run: as §2
Pseudomonas aeruginosa [11] = test: Inhibition of RND efflux pump in Pseudomonas aeruginosa isolate […] assessed as potentiation of minocycline-induced antibacterial activity by measuring minocycline MIC at 8 ug/ml after 18 to 24 hrs by microbroth dilution assay (reference value: 64 ug/ml); conditions: isolate P262-104354
How it was run: (§4)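 Absolute minocycline MIC taken from checkerboard broth dilution with a fixed 8 μg/mL adjuvant. Inoculum was a 0.5 McFarland saline suspension diluted 1:50 in MHB, incubated 37 °C for 18 h. MIC is the lowest concentration with no growth.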

[12] = Cytotoxicity against human JIMT1 cells assessed as reduction in cell viability after 24 hrs by MTS assay; format: cell-based, JIMT-1
[13] = Cytotoxicity against human DU145 cells assessed as reduction in cell viability after 24 hrs by MTS assay; format: cell-based, DU-145
Pseudomonas aeruginosa [14] = test: Inhibition of RND efflux pump in Pseudomonas aeruginosa isolate P264-104354 assessed as potentiation of minocycline-induced antibacterial activity at 0.25 times antibacterial MIC after 18 to 24 hrs by checker board assay
How it was run: as §2, with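 “in MHB:” for “broth microdilution:”, “test agent” for “adjuvant”, “wells, incubated” for “wells,”, “FIC index” for “FICI”, “both FICs.” for “the two FICs; FICI ≤0.5 is synergy.”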

Pseudomonas aeruginosa [15] = test: Inhibition of RND efflux pump in colistin-resistant Pseudomonas aeruginosa isolate 91433 assessed as potentiation of minocycline-induced antibacterial activity at 0.25 times antibacterial MIC after 18 to 24 hrs by checker board assay; how it was run: as §2
Pseudomonas aeruginosa [16] = test: Inhibition of RND efflux pump in colistin-resistant Pseudomonas aeruginosa isolate 91433 assessed as potentiation of minocycline-induced antibacterial activity by measuring fold reduction in minocycline MIC at 0.25 times antibacterial MIC after 18 to 24 hrs by microbroth dilution assay; how it was run: as §2
[17] = Toxicity in Galleria mellonella assessed as death at 100 mg/kg after 24 hrs relative to control; format: organism-based; conditions: in vivo, read-out: Activity
[18] = tested on: Pseudomonas aeruginosa PAO1; test: Inhibition of RND efflux pump in Pseudomonas aeruginosa PAO1 assessed as potentiation of minocycline-induced antibacterial activity by measuring fold reduction in minocycline MIC at 8 ug/ml after 18 to 24 hrs by microbroth dilution assay relative to minocycline alone; how it was run: as §4
Pseudomonas aeruginosa [19] = test: Inhibition of RND efflux pump in colistin-resistant Pseudomonas aeruginosa isolate 91433 assessed as potentiation of minocycline-induced antibacterial activity by measuring minocycline MIC at 0.25 times antibacterial MIC after 18 to 24 hrs by microbroth dilution assay (reference value: 32 ug/ml); how it was run: as §2
Pseudomonas aeruginosa [20] = test: Inhibition of RND efflux pump in Pseudomonas aeruginosa isolate […] assessed as potentiation of minocycline-induced antibacterial activity by measuring minocycline MIC at 0.25 times antibacterial MIC after 18 to 24 hrs by microbroth dilution assay (reference value: 64 ug/ml); conditions: isolate P262-104354; how it was run: as §2
[21] = tested on: Pseudomonas aeruginosa PAO1; test: Inhibition of RND efflux pump in Pseudomonas aeruginosa PAO1 assessed as potentiation of minocycline-induced bactericidal activity up to 1 time antibacterial MIC after 9 hrs by serial dilution assay
Pseudomonas aeruginosa [22] = test: as §3, with “37.5” for “75”; format: organism-based; how it was run: as §1

`Cl.Cl.Cl.Cl.Cl.Cl.NC[C@H]1O[C@H](O[C@H]2[C@H](OCCCCCCCCCCCCN3CC[C@@H](c4ccc(F)cc4)[C@H](COc4ccc5c(c4)OCO5)C3)[C@@H](O[C@H]3O[C@H](CO)[C@@H](O)[C@H](N)[C@H]3O)[C@H](N)C[C@@H]2N)[C@H](N)C[C@@H]1O` gave an Activity (Pseudomonas aeruginosa [1]) of 100%, a fold change (FC) (Pseudomonas aeruginosa [2]) of 8 to 256 and a Ratio [3] of 2. It also gave a fractional inhibitory concentration index (FICI) (Pseudomonas aeruginosa [4]) of 0.19, a hemolysis at 0.5 h, 1000 ug/ml [5] of no more than 5% and a Survival (Pseudomonas aeruginosa [6]) of 56%. For the same molecule, the inhibition [7] was “Active”, the MIC (Pseudomonas aeruginosa [8]) was 0.25 µg/mL and the fractional inhibitory concentration index (FICI) (Pseudomonas aeruginosa [9]) was 0.06. For the same molecule, the Activity (Galleria mellonella) was “Non-Toxic”, the fold change (FC) (Pseudomonas aeruginosa [10]) was 8 to 256 and the MIC (Pseudomonas aeruginosa [11]) was less than 0.5 µg/mL.

In the case of `NC[C@H]1C[C@H](C(=O)N[C@H](CCc2ccccc2)C(=O)Nc2ccc3ccccc3c2)N(CCCCCCCCCCCCO[C@@H]2[C@@H](O[C@H]3O[C@H](CO)[C@@H](O)[C@H](N)[C@H]3O)[C@H](N)C[C@H](N)[C@H]2O[C@H]2O[C@H](CN)[C@@H](O)C[C@H]2N)C1`, the fold change (FC) (Pseudomonas aeruginosa [2]) was 8 to 256, the Ratio [3] was 2 and the CC50 at 24 h [12] was greater than 30 µM. It also gave a CC50 at 24 h [13] greater than 30 µM, a fractional inhibitory concentration index (FICI) (Pseudomonas aeruginosa [14]) of 0.25 and a fractional inhibitory concentration index (FICI) (Pseudomonas aeruginosa [15]) of 0.16. The fold change (FC) (Pseudomonas aeruginosa [16]) was 8 to 256, the mortality at 24 h [17] was 100% and the fold change (FC) [18] was 64. For the same molecule, the MIC (Pseudomonas aeruginosa [19]) was 0.25 µg/mL, the MIC (Pseudomonas aeruginosa [20]) was less than 0.5 µg/mL and the inhibition [21] was “Active”.

Work on `Cl.Cl.Cl.Cl.Cl.Cl.Cl.NC[C@H]1O[C@H](O[C@H]2[C@H](OCCCCCCCCCCCCN3CCN(Cc4cccc5ccccc45)CC3)[C@@H](O[C@H]3O[C@H](CO)[C@@H](O)[C@H](N)[C@H]3O)[C@H](N)C[C@@H]2N)[C@H](N)C[C@@H]1O` yielded an Activity (Pseudomonas aeruginosa [1]) of 100%, a fold change (FC) (Pseudomonas aeruginosa [2]) of 8 to 256 and a fractional inhibitory concentration index (FICI) (Pseudomonas aeruginosa [4]) of 0.13. For the same molecule, the hemolysis at 0.5 h, 1000 ug/ml [5] was no more than 5%, the Survival (Pseudomonas aeruginosa [6]) was 77% and the inhibition [7] was “Active”. It also gave an MIC (Pseudomonas aeruginosa [8]) of 0.25 µg/mL, a fractional inhibitory concentration index (FICI) (Pseudomonas aeruginosa [9]) of 0.03 and a fold change (FC) [18] of 16. The Survival (Pseudomonas aeruginosa [22]) was 10%, the Activity (Galleria mellonella) was “Non-Toxic” and the fold change (FC) (Pseudomonas aeruginosa [10]) was 8 to 256. The MIC (Pseudomonas aeruginosa [11]) was less than 0.5 µg/mL.
